Here are results for 14 molecules from PubChem BioAssay.

Structures are written as SMILES. Activity calls are given as the source filed them.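 How the source made its calls, unless noted: active means inhibition above 20% together with a positive visual image hit; inconclusive means visual image hit but inhibition not above 20%; inactive means no visual image hit.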

Usually inhibition stands for the drop in the measured response relative to a control, in per cent.

Test [1] in a line: inhibitors of TNFa-induced NFkB p65 translocation, primary screen, imaging, HUVEC, MLSMR starter and 10KST1 sets (AID 438).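 Further: compound added about 3h40 before a 20 min TNFalpha stimulation.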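 On inhibition: signal is the nuclear over cytoplasmic p65 intensity ratio per well.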 The following applies: HUVEC TNFa-induced p65 nuclear translocation; cell count: measured here: nuclei count (cytotoxicity indicator), at 2.08 µM; inhibition: at 2 µM, stronger effect = higher value, 0% TNFa-plus-vehicle, 100% no-TNFa wells.
Test [2] in a line: reduction of polyQ htt aggregates in cells – imaging, exon1htt(103Q)mCFP cells, high-content imaging, primary screen (AID 483;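 active means visual image review flags a hit and inhibition of aggregation exceeds 20%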;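 further: compound exposure lasted 3 days before fixation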;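 on nuclei count: percent of the per-plate median nuclei count of sample wells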). The following applies: exon1htt(103Q)mCFP cell line, aggregate imaging, at 2 µM; inhibition of aggregation: stronger effect = higher value; nuclei count: measured here: cell count, toxicity.
Test [3] can be described thus: endothelial E-selectin expression blockers – imaging, HUVEC, immunofluorescence, MLSMR starter and 10KST1 sets, primary screen (AID 487;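 active means visually confirmed hit in the image check and inhibition above 20%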;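 on inhibition: signal is fraction of cell area covered by stained E-selectin grains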;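 on nuclei count: 100% = median nuclei count of all wells on the same plate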). The following applies: HUVEC TNFalpha-induced E-selectin immunofluorescence imaging, at 2 µM; inhibition: stronger effect = higher value; nuclei count: measured here: cell number, toxicity.
For test [4], the target named is Voltage-gated potassium channel subunit beta-2 (Rattus norvegicus) (UniProt P62483). The test can be described thus: inhibitors of rat Kvbeta2 reductase activity – biochemical, NADPH fluorescence, primary screen (AID 622;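 active means fluorescence slope higher than the sample average by over 3 SD, cut at about -0.22 in these data, passing the limit was not always enough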;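 further: slope of raw intensity against log time taken from 70 to 1610 s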). The following applies: recombinant KvBeta, 4-cyanobenzaldehyde reduction, at 10 µM, stronger effect = higher value.
Sequence of Voltage-gated potassium channel subunit beta-2 (Rattus norvegicus) (P62483 whole entry, looked up): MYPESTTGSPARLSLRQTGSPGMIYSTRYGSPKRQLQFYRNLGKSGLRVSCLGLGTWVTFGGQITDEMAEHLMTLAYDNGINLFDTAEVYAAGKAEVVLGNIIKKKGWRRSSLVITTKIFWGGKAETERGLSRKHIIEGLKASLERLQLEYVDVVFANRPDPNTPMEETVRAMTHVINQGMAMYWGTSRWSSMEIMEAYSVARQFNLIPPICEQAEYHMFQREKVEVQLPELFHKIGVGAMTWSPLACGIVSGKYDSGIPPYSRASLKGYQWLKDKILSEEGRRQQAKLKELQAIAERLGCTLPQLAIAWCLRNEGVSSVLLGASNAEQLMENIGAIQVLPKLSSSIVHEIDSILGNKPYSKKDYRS
The target is the same in test [5]. The test can be described thus: enhancers of rat Kvbeta2 NADPH turnover – biochemical, NADPH fluorescence, primary screen (AID 623;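 active means NADPH fluorescence slope more negative than the mean of all samples by about 3 SD, 99.7% confidence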;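 further: fluorescence intensity change per second fitted from 20 to 320 s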). To be noted: Recombinant KvBeta, NADPH fluorescence decrease slope, 10 min; at 10 µM; stronger effect = lower value.
The target of test [6] is Muscarinic acetylcholine receptor M4 (Homo sapiens) (UniProt P08173). The test can be described thus: M4-linked GIRK flux change, two-sided – cell-based, HEK293 M4/GIRK, thallium flux, BTC-AM, M4 allosteric agonist project, primary screen (AID 625;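 active means fluorescence slope after compound addition differing from the mean of all tested samples at 99.7% confidence, mostly higher but some lower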;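 further: thallium influx through GIRK channels coupled to M4 in HEK293 cells with BTC-AM dye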). To be noted: at 10 µM, actives lie on both sides. The procedure, abridged:
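assay system = HEK293 cells with M4 receptor and GIRK channels | medium = pH 7.3 thallium assay buffer | doses = 10 µM final, single point | timing = cells overnight at 37 °C, BTC-AM loading 1 h, reads 2 min total | signal = BTC-AM fluorescence, 1 Hz kinetic reads | read-out = post-addition slope, 15–24 s, of baseline-normalized fluorescence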

The nature of test [7]: blockers of RIG-like receptor reporter activation – cell-based, Sendai virus stimulus, luciferase, 10K MLSCN set, TLR/RLR signaling modifier project, primary screen (AID 602276;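 active means inhibition at or above 50% at 10 µM; inactive means inhibition below 50%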;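 further: firefly luciferase from ISG56 promoter only with Renilla not read in this screen; 0% = Sendai virus plus DMSO and 100% = medium plus DMSO without virus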). To be noted: HEK293 RL24 IRF3 luciferase reporter, at 10 µM, stronger effect = higher value.
Test [8] can be described thus: TLR3 IRF3 reporter activation blockers – cell-based, poly I:C stimulus, luciferase, 10K MLSCN set, primary screen (AID 602277;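 active means inhibition of the reporter signal at or above 50%; inactive means inhibition below 50%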). To be noted: HEK293-TLR3 RL24 IRF3 luciferase reporter, at 10 µM, stronger effect = higher value. For orientation: A reporter such as luciferase makes a cellular process visible.

Sequence of Muscarinic acetylcholine receptor M4 (Homo sapiens) (P08173 whole entry, looked up): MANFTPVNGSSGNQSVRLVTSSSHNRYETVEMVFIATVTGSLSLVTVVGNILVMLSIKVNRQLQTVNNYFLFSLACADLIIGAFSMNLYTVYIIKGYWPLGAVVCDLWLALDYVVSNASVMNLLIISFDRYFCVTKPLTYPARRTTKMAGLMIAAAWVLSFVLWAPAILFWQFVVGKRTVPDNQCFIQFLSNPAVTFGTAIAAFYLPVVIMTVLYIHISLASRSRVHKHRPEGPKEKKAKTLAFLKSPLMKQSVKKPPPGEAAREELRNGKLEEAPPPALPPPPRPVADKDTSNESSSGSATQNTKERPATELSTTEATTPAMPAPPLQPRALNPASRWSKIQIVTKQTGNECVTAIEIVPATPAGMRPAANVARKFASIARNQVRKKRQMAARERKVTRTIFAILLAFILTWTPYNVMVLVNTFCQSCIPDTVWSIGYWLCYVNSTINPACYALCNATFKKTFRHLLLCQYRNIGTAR

Turning to `Cc1cc(C)c2oc(=O)cc(CN3CCOCC3)c2c1`, in test [1], the cell count amounted to 647. The inhibition was 2% (inactive) in test [1], -10.1% (inactive) in test [3], 15.5% (inactive) in test [7] and 25.5% (inactive) in test [8]. In test [2], the inhibition of aggregation is 4.4% (inactive). Further, the results for the nuclei count in test [2] and in test [3] were 87.2% and 99.8%, respectively. Moreover, the results for the fluorescence slope in test [4] and in test [6] were -0.551 (inactive) and 0.00519 (inactive), respectively. Besides, the NADPH fluorescence slope in test [5] was 2.5e-06 (inactive).
Regarding `COc1nc(OC)nc(N2CCC(C(=O)NC3CCCCCC3)CC2)n1`, the cell count in test [1] came out at 462. Moreover, the inhibition is 7.8% (inactive) in test [1], -6% (inactive) in test [3], -10% (inactive) in test [7] and -8.66% (inactive) in test [8]. Besides, the inhibition of aggregation in test [2] is 6.7% (inactive). Also, the figures for the nuclei count in test [2] and in test [3] were 87.3% and 110%, respectively. Also, the fluorescence slope is -0.469 (inactive) in test [4] and 0.00646 (inactive) in test [6]. The NADPH fluorescence slope in test [5] is 6.4e-05 (inactive).
`c1ccc2c3nnc4n(c-3nc2c1)CCCS4`: the cell count in test [1] turned out to be 472. Besides, the inhibition in test [1] was 4.1% (inactive); in test [3], 17.9% (inactive); in test [7], -12.6% (inactive); in test [8], -19.6% (inactive). In test [2], the inhibition of aggregation was 0.4% (inactive). The nuclei count is 101% in test [2] and 112% in test [3]. The fluorescence slope was -0.444 (inactive) in test [4] and 0.00387 (inactive) in test [6]. Besides, in test [5], the NADPH fluorescence slope was -2.5e-05 (inactive).
Take `CC1CN(S(=O)(=O)c2cccc(C(=O)OCc3cc(=O)oc4cc(O)ccc34)c2)CC(C)O1` (centres undefined): the cell count in test [1] amounted to 380. For the same molecule, the inhibition is -2.9% (inactive) in test [1], -28.2% (inactive) in test [3], 23.9% (inactive) in test [7] and 23.3% (inactive) in test [8]. In test [2], the inhibition of aggregation is 3% (inactive). Besides, the results for the nuclei count in test [2] and in test [3] were 100% and 83%, respectively. The fluorescence slope in test [4] was -0.288 (inactive); in test [6], 0.00505 (inactive). For the same molecule, the NADPH fluorescence slope in test [5] is -7.6e-05 (inactive).
For the molecule `O=C(C1CCC1)N1CCc2cc(S(=O)(=O)N3CCc4ccccc4C3)ccc21`, in test [1], the cell count was 299. Further, the inhibition in test [1] is 0% (inactive); in test [3], -0.1% (inactive); in test [7], -7.83% (inactive); in test [8], 4.09% (inactive). In addition, the inhibition of aggregation in test [2] was 8.8% (inactive). The nuclei count in test [2] was found to be 113%; in test [3], 118%. Besides, the fluorescence slope is -0.411 (inactive) in test [4] and 0.00795 (inactive) in test [6]. For the same molecule, the NADPH fluorescence slope in test [5] was 7.8e-05 (inactive).
Turning to `CC(=O)c1cccc(NC(=O)c2ccc(NS(C)(=O)=O)cc2)c1`, in test [1], the cell count was 486. Also, the inhibition in test [1] is -8.9% (inactive); in test [3], 32.6% (inactive); in test [7], 12.2% (inactive); in test [8] it was 15.9% (inactive). The inhibition of aggregation in test [2] was 9% (inactive). For the same molecule, the results for the nuclei count in test [2] and in test [3] were 94.4% and 98.5%, respectively. Further, the values for the fluorescence slope in test [4] and in test [6] were -0.444 (inactive) and 0.00538 (inactive), respectively. Further, the NADPH fluorescence slope in test [5] was -5.1e-05 (inactive).
In the case of `CC(NC(=O)c1ccc(F)cc1)C(c1cccs1)N1CCN(C)CC1` (centres undefined), the cell count in test [1] worked out at 466. Further, the inhibition in test [1] is -7.5% (inactive); in test [3], 23% (inactive); in test [7] it was 5.9% (inactive); in test [8], 15.9% (inactive). Besides, the inhibition of aggregation in test [2] was -8.9% (inactive). In addition, the values for the nuclei count in test [2] and in test [3] were 93.6% and 92.2%, respectively. Moreover, the fluorescence slope in test [4] is -0.424 (inactive); in test [6], 0.00581 (inactive). Moreover, the NADPH fluorescence slope in test [5] was -5e-05 (inactive).
Consider `Cc1csc(NC(=O)c2sc3nc(-c4cccs4)ccc3c2N)n1`, for which the cell count in test [1] was found to be 340. Moreover, the inhibition was -1.9% (inactive) in test [1], -5.9% (inactive) in test [3], -19.2% (inactive) in test [7] and -115% (inactive) in test [8]. Also, in test [2], the inhibition of aggregation is 30.2% (inactive). The values for the nuclei count in test [2] and in test [3] were 68.7% and 90.5%, respectively. In addition, the fluorescence slope was -0.0131 (active) in test [4] and 0.0189 (active) in test [6]. For the same molecule, the NADPH fluorescence slope in test [5] is 2.9e-06 (inactive).
As to `CCCc1nn(CCc2ccccn2)c(N)c1CC`, the cell count in test [1] turned out to be 613. The inhibition in test [1] was -9.1% (inactive); in test [3] it was -43.2% (inactive); in test [7] it was 14.8% (inactive); in test [8], 21.5% (inactive). Besides, in test [2], the inhibition of aggregation is 7.2% (inactive). Further, the nuclei count in test [2] is 105%; in test [3] it was 140%. Moreover, the fluorescence slope in test [4] was -0.372 (inactive); in test [6] it was 0.00633 (inactive). In test [5], the NADPH fluorescence slope is 5.8e-05 (inactive).
As to `N#CCc1nc(CSc2nc3ccccc3s2)cs1`, the cell count in test [1] is 347. For the same molecule, the inhibition in test [1] was -4.4% (inactive); in test [3], -27.5% (inactive); in test [7], -24.2% (inactive); in test [8] it was -87.8% (inactive). Moreover, the inhibition of aggregation in test [2] is -7.5% (inactive). Moreover, the nuclei count is 98% in test [2] and 114% in test [3]. Moreover, the fluorescence slope in test [4] is -0.551 (inactive); in test [6] it was 0.0089 (inactive). The NADPH fluorescence slope in test [5] is -2.5e-05 (inactive).
Take `Cc1cc2oc(C(=O)NC3CCS(=O)(=O)C3)c(C)c2cc1C` (centres undefined): the cell count in test [1] came to 328. In addition, the inhibition in test [1] was 5.6% (inactive); in test [3], -75.1% (inactive); in test [7], 9.17% (inactive); in test [8] it was -12% (inactive). In test [2], the inhibition of aggregation is -2.9% (inactive). The nuclei count in test [2] came to 97%; in test [3], 118%. For the same molecule, the fluorescence slope in test [4] was -0.576 (inactive); in test [6] it was 0.00365 (inactive). In test [5], the NADPH fluorescence slope was -3.1e-05 (inactive).
As for `Cc1ccc(CSc2nc3c(c(=O)[nH]2)C(c2ccncc2)C2=C(CCCC2=O)N3)cc1` (centres undefined), in test [1], the cell count amounted to 518. Also, the inhibition was -16.7% (inactive) in test [1], -14.5% (inactive) in test [3], 21.7% (inactive) in test [7] and 15.5% (inactive) in test [8]. Further, the inhibition of aggregation in test [2] is 3.6% (inactive). Further, the figures for the nuclei count in test [2] and in test [3] were 79.3% and 87.2%, respectively. The fluorescence slope in test [4] is -0.457 (inactive); in test [6], 0.00543 (inactive). Moreover, in test [5], the NADPH fluorescence slope is -3.5e-05 (inactive).
Consider `Cc1ccc2nc(SC(C)C(=O)N3CCCC3)[nH]c2c1` (centres undefined), for which, in test [1], the cell count turned out to be 467. For the same molecule, the inhibition in test [1] is 0% (inactive); in test [3] it was -59.3% (inactive); in test [7], -21.2% (inactive); in test [8], -39.7% (inactive). The inhibition of aggregation in test [2] is 9.4% (inactive). Besides, the nuclei count in test [2] came out at 75.7%; in test [3], 112%. Moreover, the fluorescence slope in test [4] is -0.478 (inactive); in test [6], 0.00661 (inactive). The NADPH fluorescence slope in test [5] was 6e-05 (inactive).
Take `COc1ccc(-c2nc(N3CCCC3)[nH]c(=O)c2C#N)cc1`: the cell count in test [1] came out at 373. The inhibition in test [1] was -48.5% (inactive); in test [3], -50.2% (inactive); in test [7], 18.9% (inactive); in test [8], 13% (inactive). In addition, in test [2], the inhibition of aggregation was -7.1% (inactive). In addition, the nuclei count turned out to be 107% in test [2] and 114% in test [3]. The fluorescence slope in test [4] was -0.471 (inactive); in test [6], 0.0047 (inactive). In test [5], the NADPH fluorescence slope is -1.8e-05 (inactive).
